Bioassay records from PubChem BioAssay.
Shown are actives, neighbours in structure and some others; about 2.3% of the full set was active somewhere.
SF-1 act: activators of human nuclear receptor SF-1. CHO-K1 Gal4-SF-1 LBD luciferase reporter; % increase over DMSO SF-1-specific signal. activation, % at 10 µM. 65,000 compounds, 1.9% hits;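 active means activation above the mean activation of all tested compounds plus 3 SD, cut at about 50% in these data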
Target sequence (Q13285 whole entry, looked up, the tested form may be a part): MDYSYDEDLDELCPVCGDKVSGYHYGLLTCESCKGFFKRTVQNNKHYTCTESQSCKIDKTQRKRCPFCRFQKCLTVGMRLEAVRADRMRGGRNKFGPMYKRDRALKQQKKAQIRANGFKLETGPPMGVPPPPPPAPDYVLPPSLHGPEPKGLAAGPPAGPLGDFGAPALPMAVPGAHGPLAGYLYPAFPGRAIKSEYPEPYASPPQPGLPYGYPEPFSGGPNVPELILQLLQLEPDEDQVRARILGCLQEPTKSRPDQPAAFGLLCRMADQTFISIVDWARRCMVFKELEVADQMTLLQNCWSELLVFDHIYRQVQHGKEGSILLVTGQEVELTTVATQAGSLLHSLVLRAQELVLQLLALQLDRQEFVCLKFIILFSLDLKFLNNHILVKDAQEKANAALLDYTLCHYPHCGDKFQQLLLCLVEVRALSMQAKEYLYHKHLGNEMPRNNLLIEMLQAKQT
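Material: Gal4–SF-1 LBD one-hybrid luciferase reporter in CHO-K1 cells | Amount: 4,000 cells per well | Compound dosing: 10 µM single point, 1% DMSO | Schedule: 20 h compound treatment, 37 °C | Measured by: SteadyLite luciferase luminescence | Evaluation: Percent activation versus DMSO | Control set: DMSO-treated SF-1-transfected cells as negative, DMSO-treated mock-transfected cells lacking SF-1 as background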
JNK3 inh: inhibitors of human JNK3 kinase; P53779; purified JNK3 kinase activity, HTS; inhibition, % at 8 µM; 60,000 compounds, 0.61% hits; AID 746; in the data active means inhibition above about 17%;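 further: 0% = DMSO and 100% = reference inhibitor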
Calb biofilm kill: kills Candida albicans biofilms; 85,000 compounds, 0.14% hits; AID 834; C. albicans biofilm + clotrimazole, Alamar Blue; inhibition, % at 6 µM;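 active means inhibition above 20%; inactive means inhibition below 20%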;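 further: preformed 24 hr biofilms exposed to compound for 48 hr; 0% = biofilm without compound and 100% = blank killed by clotrimazole plus chlorhexidine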
RORa activator: activators of human nuclear receptor RORA | P35398 | CHO-K1 Gal4-RORA LBD luciferase reporter, luminescence; percent increase over mock-subtracted basal signal | activation, % at 10 µM | 65,000 compounds, 1.5% hits | AID 560;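 active means activation above the mean of all tested compounds plus 3 SD, cut at about 49% in these data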;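 further: 0% = DMSO-treated RORA cells and 100% = added signal equal to DMSO minus mock-transfected cells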
The depositor's hits bear a star; x = no result shown.

SMILES	SF-1 act	JNK3 inh	Calb biofilm kill	RORa activator
Cc1ccc(CNC(=O)CCSCCC(=O)NCc2ccc(C)cc2)cc1	x	x	2	x
Cc1ccccc1Nc1nc(N)nc(CSc2nc3ccccc3c(=O)n2C)n1	x	x	2	x
O=C(CSc1cn(Cc2ccccc2)c2ccccc12)Nc1nccs1	84*	5	5	76*
Cc1nnc(NC(=O)C2COc3ccccc3O2)s1 (stereo not given)	52*	7	-1	18
Cc1nn(C)cc1CNC(=O)c1cnn2c(C(F)F)cc(C3CC3)nc12	2	33*	3	-15
O=C(Nc1ccon1)c1cc2c(s1)CCCCCC2	82*	3	2	45
CCOCC(=O)Nc1nc2ccc(OCC)cc2s1	36	-5	-4	11
Nc1nc(SCc2ccccc2)ns1	55*	8	3	24
CCCn1c(CN(Cc2ccccc2)Cc2ccccc2)nc2c1c(=O)n(C)c(=O)n2C	-8	-5	25*	7
Cc1ccc(C(=O)/C=C/Nc2cccc(O)c2)cc1	18	10	x	-14
Cc1cc(C)n(-c2ccc(C(=O)Nc3ccc4c(c3)OCCO4)cc2)n1	35	12	x	75*
Cc1cc2oc(=O)cc(CN3CCCCC3C)c2c(C)c1Cl (stereo not given)	5	-4	5	-15
COc1ccc(-n2nc3c(c2NC(=O)c2cc4ccccc4oc2=O)CS(=O)(=O)C3)cc1	-4	x	6	17
Nc1nc(-c2ccccc2)cc(N2CCCCC2)n1	75*	-2	-4	47
CCOc1ccc(NC(=O)CN(C2CCCCC2)S(C)(=O)=O)cc1	x	x	2	x
Cc1noc(C)c1S(=O)(=O)N1CCC(C(=O)N2CCC(N3CCCCC3)CC2)CC1	0	-2	22*	3
O=C(c1cc2nc(-c3ccco3)cc(C(F)(F)F)n2n1)N1CCN(Cc2ccccc2)CC1	x	x	4	x
CC(=O)Nc1nc(COc2ccc3ccccc3c2)cs1	x	x	5	x
O=C(Nc1ccc(Br)c(Cl)c1)c1ccco1	92*	4	-1	76*
CCc1nnc(NC(=O)C2COc3ccccc3O2)s1 (stereo not given)	x	x	5	x
Cc1cc(C(=O)CSc2nc3ccccc3o2)c(C)n1C1CC1	61*	0	7	82*
Cc1ccc(C2NC(=O)Cc3ccccc32)cc1 (stereo not given)	x	x	5	x
Cn1c(C(=O)NC2CCCC2)cc2c(=O)n(C)c3ccccc3c21	-16	7	1	4
Cc1ccc(NC(=O)c2cc(NC(=O)C3CC=CCC3C(=O)O)ccc2N2CCOCC2)cc1Cl (stereo not given)	x	x	4	x
O=S(=O)(N/N=C/c1cn(Cc2ccccc2)c2ccccc12)c1ccccc1	x	x	7	x
SMILES	SF-1 act	JNK3 inh	Calb biofilm kill	RORa activator
O=c1c2[nH]c3ccccc3c2ncn1Cc1ccncc1	7	14	4	9
CC(=O)Nc1ccc(-c2nc3c(C)cccc3[nH]2)cc1	99*	4	0	-4
CC(C)(C)n1ncc2c(=O)n(CC(=O)Nc3ccc(Cl)cc3)cnc21	-12	5	5	-18
CCOC(=O)c1c(N)sc(-c2ccccc2)c1C	x	x	0	x
Cc1cccc(N(CC(=O)Nc2ccc(F)cc2)S(C)(=O)=O)c1	x	x	55*	x
Nc1n[nH]c(-c2ccccc2)n1	x	x	2	x
COc1ccc2oc(=O)c(-c3nnc(NCc4ccco4)s3)cc2c1	81*	7	2	80*
Cc1c(C(=O)N2CCN(c3ccc(F)cc3)CC2)sc2nc(-c3ccccc3)cn12	2	3	5	18
COC(=O)c1ccc(CSc2ccc3nnc(-c4ccc(OC)c(OC)c4)n3n2)o1	38	-11	3	-2
O=C(COc1ccccc1Cl)Nc1ccc(Cl)cn1	74*	8	7	62*
Cc1csc(-c2coc3cc(O)cc(C)c3c2=O)n1	68*	13	3	66*
O=C(COc1ccccc1)n1nc(-c2ccc(Cl)cc2)nc1NCc1ccco1	31	8	7	60*
CCc1cc(=O)oc2cc(C)cc(OC(=O)c3ccco3)c12	1	20*	3	-19
CCOC(=O)c1cnc(-c2ccccc2)nc1N	64*	2	6	48
O=C(Nc1ccon1)c1cc2c(s1)CCCC2	38	2	-2	42
CCc1ccc2c(COC(=O)c3n[nH]c4ccccc34)cc(=O)oc2c1	58*	21*	x	28
CN(c1ccccc1)c1nc2ccsc2c(=O)s1	50*	x	7	32
CC(=O)c1cccc(NC(=O)NCc2ccccn2)c1	56*	6	7	22
c1ccc2oc(SCc3cn4ccccc4n3)nc2c1	20	x	10	58*
CCCCSc1nnc(-c2ccccc2N)c(=O)[nH]1	35	-6	x	58*
Cc1cc(C)c2nc(Nc3nc(C)cc(=O)[nH]3)nc(C)c2c1	-15	3	x	-27
Clc1cccc(CSc2nc3ccncc3[nH]2)c1	x	x	5	x
CCCCOc1ccc(-c2ncc(Cl)cn2)cc1	25	-3	3	-2
O=C(NCc1ccco1)c1cc2c(s1)CCCCC2	70*	1	1	7
CCOC(=O)C1CCCN(C(=O)c2cc(Nc3ccc(OC)cc3)nc3ccccc23)C1 (stereo not given)	x	x	6	x
SMILES	SF-1 act	JNK3 inh	Calb biofilm kill	RORa activator
O=C(CCNS(=O)(=O)c1cccs1)N1CCCCCC1	60*	4	7	32
CCCCCOc1ccc(NS(C)(=O)=O)cc1	32	4	7	64*
CCOC(=O)c1c(-c2ccc(OC)cc2)nc2nonc2c1N	-9	2	1	-2
CC1(C)Cc2nc3sc4c(=O)n(CC(=O)NCc5ccco5)cnc4c3cc2CO1	62*	x	6	40
CCCn1c(C)cc(C(=O)CN2C(=O)c3ccccc3C2=O)c1C	65*	2	7	55*
c1coc(C2Nc3ccccc3-c3nc4ccccc4n32)c1 (stereo not given)	76*	x	1	71*
COc1ccc(C2C(C#N)=C(N)SC(N)=C2C#N)cc1OC	9	22*	4	-6
N#Cc1cc2c(nc1SCC(=O)Nc1sc3c(c1C#N)CCC3)CCC2	x	x	1	x
CCOC(=O)c1[nH]c(C)c(C(=O)Nc2cccc(Cl)c2C)c1C	30	-4	14	64*
COc1cccc(C(=O)c2sc(NC(C)C)nc2N)c1	-36	17*	8	-57
CC(=O)NC1=NN(C(C)=O)C(C)(CS(=O)(=O)c2ccc3ccccc3c2)S1 (stereo not given)	x	x	8	x
N#Cc1c(NC(=O)c2cc(C3CC3)on2)sc2c1CCC2	80*	-6	5	26
COc1ccc(Cn2nc(C)n(N(C)c3ncc(C(F)(F)F)cc3Cl)c2=O)cc1	x	x	4	x
O=C(O)CCCCCNC(=O)c1ccccc1	x	x	6	x
COc1cccc(OCc2nc3ncc(Br)cc3[nH]2)c1	76*	12	3	60*
O=C(NCc1ccc2c(c1)OCO2)c1nnc(Cc2ccc(Cl)cc2)o1	4	-9	9	-15
O=c1[nH]nc(Sc2ncnc3sccc23)n1CCc1ccccc1	-27	-8	6	-39
Cc1ccc(N(CC(O)CON=C2c3ccccc3-c3ccccc32)S(C)(=O)=O)cc1 (stereo not given)	x	x	7	x
